Source: ChEMBL document CHEMBL1125563, “Selective, centrally acting serotonin 5-HT2 antagonists. 1. 2- and 6-substituted 1-phenyl-3-(4-piperidinyl)-1H-indoles” (J Med Chem, 1992)

Columns and labels:
[1] = biological target: T1, Adrenergic receptor alpha-1 (Rattus norvegicus, UniProt P15823+P23944+P43140); assay: Displacement of [3H]prazosin from Alpha-1 adrenergic receptor of whole rat brain membranes; assay type: cell membranes, Membrane
T1 sequence (P15823 whole entry): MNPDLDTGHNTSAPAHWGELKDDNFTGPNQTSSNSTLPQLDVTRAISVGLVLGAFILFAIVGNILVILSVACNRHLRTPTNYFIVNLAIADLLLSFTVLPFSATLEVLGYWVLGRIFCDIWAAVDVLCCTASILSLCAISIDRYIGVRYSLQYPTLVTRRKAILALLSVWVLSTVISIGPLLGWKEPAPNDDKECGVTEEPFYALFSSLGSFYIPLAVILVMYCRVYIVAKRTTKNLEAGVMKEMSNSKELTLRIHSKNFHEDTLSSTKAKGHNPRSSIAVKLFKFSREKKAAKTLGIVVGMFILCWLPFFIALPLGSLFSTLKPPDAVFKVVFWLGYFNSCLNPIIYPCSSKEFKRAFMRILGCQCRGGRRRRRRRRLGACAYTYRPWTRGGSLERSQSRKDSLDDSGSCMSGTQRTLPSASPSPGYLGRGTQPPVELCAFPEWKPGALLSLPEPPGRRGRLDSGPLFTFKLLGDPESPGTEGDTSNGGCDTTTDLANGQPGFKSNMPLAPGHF
T1 sequence (P23944 whole entry): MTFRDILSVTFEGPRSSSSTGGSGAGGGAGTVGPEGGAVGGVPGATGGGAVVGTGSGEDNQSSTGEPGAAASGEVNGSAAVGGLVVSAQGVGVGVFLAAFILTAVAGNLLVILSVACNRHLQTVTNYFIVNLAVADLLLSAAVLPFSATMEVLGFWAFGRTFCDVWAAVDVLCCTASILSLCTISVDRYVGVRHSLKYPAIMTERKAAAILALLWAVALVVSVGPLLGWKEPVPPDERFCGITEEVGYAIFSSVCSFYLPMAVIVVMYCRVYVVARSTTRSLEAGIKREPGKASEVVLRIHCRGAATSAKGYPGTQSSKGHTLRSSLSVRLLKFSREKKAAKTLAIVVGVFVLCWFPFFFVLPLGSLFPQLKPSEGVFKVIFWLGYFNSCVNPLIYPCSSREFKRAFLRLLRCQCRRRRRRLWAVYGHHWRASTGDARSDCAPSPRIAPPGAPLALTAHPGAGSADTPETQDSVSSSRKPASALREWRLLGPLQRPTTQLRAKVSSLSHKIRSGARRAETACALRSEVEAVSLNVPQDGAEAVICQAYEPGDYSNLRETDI
T1 sequence (P43140 whole entry): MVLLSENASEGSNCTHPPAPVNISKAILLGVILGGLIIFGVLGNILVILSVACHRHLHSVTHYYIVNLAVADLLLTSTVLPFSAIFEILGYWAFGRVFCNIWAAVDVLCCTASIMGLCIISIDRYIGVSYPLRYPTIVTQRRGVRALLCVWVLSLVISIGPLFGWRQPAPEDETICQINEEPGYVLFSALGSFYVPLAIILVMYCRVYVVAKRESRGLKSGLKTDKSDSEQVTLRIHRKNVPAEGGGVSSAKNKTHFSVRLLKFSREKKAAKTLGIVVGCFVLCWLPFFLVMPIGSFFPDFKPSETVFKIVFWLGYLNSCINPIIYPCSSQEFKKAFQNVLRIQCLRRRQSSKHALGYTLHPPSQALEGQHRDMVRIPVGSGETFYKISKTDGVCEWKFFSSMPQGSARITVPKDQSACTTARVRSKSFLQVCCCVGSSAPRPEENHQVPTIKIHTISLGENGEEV
How it was run: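 α1 adrenoceptor binding measured as displacement of [3H]prazosin from whole rat brain membranes. Five test-drug concentrations spanning three decades in triplicate, two full curves; IC50 from log concentration-effect curves, logarithmic mean of at least two determinations.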

Rattus norvegicus [2] = assay: Compound was evaluated for the inhibition of quipazine-induced head twitches after 2 h (administered subcutaneously); assay type: functional; conditions: sc
Rattus norvegicus [3] = assay: Compound was evaluated for the inhibition of quipazine-induced head twitches after 24 hr (administered subcutaneously); assay type: functional; conditions: sc
[4] = biological target: Serotonin 2 (5-HT2) receptor (Rattus norvegicus, UniProt P30994+P08909+P14842); assay: Displacement of [3H]ketanserin from 5-hydroxytryptamine 2 receptor from rat cortical membranes.; assay type: cell membranes, Membrane
How it was run: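 [3H]ketanserin displacement from rat cortical membranes (5-HT2). Five concentrations across three decades in triplicate, two full curves; IC50 estimated on a log-concentration scale, given as logarithmic mean of at least two determinations.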

D(2) dopamine receptor = D(2) dopamine receptor (Rattus norvegicus, UniProt P61169); assay: Displacement of [3H]-spiperone from Dopamine receptor D2 from rat striatal membranes; assay type: cell membranes, Membrane
How it was run: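 [3H]spiperone displacement from rat striatal membranes (D2). Five test-drug concentrations over three decades, in triplicate, two full curves; IC50 from log concentration-effect curves, reported as logarithmic mean of at least two determinations.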

Mus musculus [5] = organism: Mus musculus; assay: Compound was evaluated for the inhibition of isolation-induced aggression at a threshold of 180 seconds; assay type: functional
How it was run: (§1)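 Isolated male NMRI mice (3 weeks) trained to attack a nonaggressive intruder of the same strain; only mice with attack latency <25 s included. Pretested just before dosing and 2 h after sc test substance; observation maximum 180 s; at least eight mice per dose.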

Mus musculus [6] = organism: Mus musculus; assay: Compound was evaluated for the inhibition of isolation-induced aggression at a threshold of, 90 seconds; assay type: functional; how it was run: as §1
Rattus norvegicus [7] = assay: Compound was evaluated for the inhibition of quipazine-induced head twitches after 2 h (administered subcutaneously); 0.11-0.29; assay type: functional; conditions: sc
Rattus norvegicus [8] = assay: Compound was evaluated for the inhibition of quipazine-induced head twitches after 24 hr (administered perorally); 0.014-0.074; assay type: functional; conditions: po
Rattus norvegicus [9] = assay: Compound was evaluated for the inhibition of pergolide-induced reactions after 2 hr (administered subcutaneously); assay type: functional; conditions: sc
How it was run: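 Male Wistar rats with unilateral 6-OHDA lesions; test drug sc 2 h before pergolide (0.05 µmol/kg sc) to induce contralateral circling. Effect of each dose expressed as percent of mean of control sessions 1 week before and 1 week after, per rat; at least four rats per dose; ED50 by log-probit analysis.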

Rattus norvegicus [10] = assay: Compound was evaluated for the inhibition of quipazine-induced head twitches after 24 h (administered subcutaneously); 0.0042-0.061; conditions: sc
Mus musculus [11] = organism: Mus musculus; assay: Compound was evaluated for the inhibition of isolation-induced aggression at a threshold of,90 seconds; assay type: functional; how it was run: as §1
Rattus norvegicus [12] = assay: Compound was evaluated for the inhibition of quipazine-induced head twitches after 2 hr (administered subcutaneously); 0.018-0.096; assay type: functional; conditions: sc
Rattus norvegicus [13] = assay: Compound was evaluated for the inhibition of quipazine-induced head twitches after 24 hr (administered subcutaneously); 0.010-0.12; assay type: functional; conditions: sc
Rattus norvegicus [14] = assay: Compound was evaluated for the inhibition of quipazine-induced head twitches after 24 h (administered perorally); 0.056-0.22; assay type: functional; conditions: po
Rattus norvegicus [15] = assay: Compound was evaluated for the inhibition of quipazine-induced head twitches after 2 hr (administered subcutaneously); 0.010-0.24; assay type: functional; conditions: sc
Rattus norvegicus [16] = assay: Compound was evaluated for the inhibition of quipazine-induced head twitches after 24 hr (administered subcutaneously); 0.0027-0.031; assay type: functional; conditions: sc
Rattus norvegicus [17] = assay: Compound was evaluated for the inhibition of quipazine-induced head twitches after 24 hr (administered perorally); 0.010-0.048; assay type: functional; conditions: po

Sequence of D(2) dopamine receptor (P61169 whole entry): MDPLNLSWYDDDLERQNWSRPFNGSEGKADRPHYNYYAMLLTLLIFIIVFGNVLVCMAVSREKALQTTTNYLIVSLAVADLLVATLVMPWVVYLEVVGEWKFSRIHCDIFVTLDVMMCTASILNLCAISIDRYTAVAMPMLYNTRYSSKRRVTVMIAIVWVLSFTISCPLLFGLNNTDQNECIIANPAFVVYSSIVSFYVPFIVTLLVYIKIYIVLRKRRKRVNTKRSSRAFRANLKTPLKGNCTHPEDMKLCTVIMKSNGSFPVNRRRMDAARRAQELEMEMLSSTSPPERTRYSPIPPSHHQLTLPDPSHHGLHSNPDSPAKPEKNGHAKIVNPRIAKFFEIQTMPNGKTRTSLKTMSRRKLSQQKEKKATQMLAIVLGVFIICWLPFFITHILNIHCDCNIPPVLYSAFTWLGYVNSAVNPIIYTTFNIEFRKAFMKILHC

CC(C)c1ccc2c(C3CCN(CCN4CCN(C(C)C)C4=O)CC3)cn(-c3ccc(F)cc3)c2c1
IC50 [1]: 730 nM | ED50 (Rattus norvegicus [2]): > 0.54 µmol/kg | ED50 (Rattus norvegicus [3]): > 4.3 µmol/kg | IC50 [4]: 16 nM

CC(C)c1ccc2c(C3CCN(CCN4CCNC4=O)CC3)cn(-c3ccc(F)cc3)c2c1
IC50 [1]: 250 nM | IC50 (D(2) dopamine receptor): 2600 nM | IC50 [4]: 18 nM

Cc1ccc2c(C3CCN(CCN4CCNC4=O)CC3)cn(-c3ccc(F)cc3)c2c1
IC50 [1]: 24 nM | IC50 [4]: 0.82 nM

Cc1ccc2c(C3CCN(CCN4CCN(C(C)C)C4=O)CC3)cn(-c3ccc(Cl)cc3)c2c1
IC50 [1]: 450 nM | IC50 [4]: 6 nM

CC(C)N1CCN(CCN2CCC(c3cn(-c4ccc(F)cc4)c4cc(C(F)(F)F)ccc34)CC2)C1=O
IC50 [1]: 91 nM | IC50 [4]: 2.9 nM

CC(C)NC(=O)N(C)CCN1CCC(c2cn(-c3ccc(F)cc3)c3cc(Cl)ccc23)CC1
IC50 [1]: 26 nM | IC50 (D(2) dopamine receptor): 74 nM | ED50 (Mus musculus [5]): > 21 µmol/kg | ED50 (Mus musculus [6]): > 21 µmol/kg | ED50 (Rattus norvegicus [7]): 0.18 µmol/kg | ED50 (Rattus norvegicus [8]): 0.032 µmol/kg | ED50 (Rattus norvegicus [9]): > 21 µmol/kg | IC50 [4]: 2.2 nM | ED50 (Rattus norvegicus [10]): 0.016 µmol/kg

Cc1ccc2c(C3CCN(CCN4CCN(C(C)C)C4=O)CC3)cn(-c3ccc(F)cc3)c2c1
IC50 [1]: 85 nM | ED50 (Mus musculus [5]): 7.3 µmol/kg | ED50 (Mus musculus [11]): 13 µmol/kg | ED50 (Rattus norvegicus [12]): 0.042 µmol/kg | ED50 (Rattus norvegicus [13]): 0.036 µmol/kg | ED50 (Rattus norvegicus [14]): 0.11 µmol/kg | ED50 (Rattus norvegicus [9]): > 18 µmol/kg | IC50 [4]: 1.6 nM

CNC(=O)N(C)CCN1CCC(c2cn(-c3ccc(F)cc3)c3cc(Cl)ccc23)CC1
IC50 [1]: 16 nM | IC50 (D(2) dopamine receptor): 82 nM | ED50 (Mus musculus [5]): > 23 µmol/kg | ED50 (Mus musculus [6]): > 23 µmol/kg | ED50 (Rattus norvegicus [15]): 0.049 µmol/kg | ED50 (Rattus norvegicus [16]): 0.0092 µmol/kg | ED50 (Rattus norvegicus [9]): > 23 µmol/kg | IC50 [4]: 1.6 nM | ED50 (Rattus norvegicus [17]): 0.022 µmol/kg

Cc1ccc2c(C3CCN(CCNC(=O)NC(C)C)CC3)cn(-c3ccc(F)cc3)c2c1
IC50 [1]: 76 nM | IC50 [4]: 1.8 nM

Cc1ccc2c(C3CCN(CCN4CCN(C(C)C)C4=O)CC3)c[nH]c2c1
IC50 [1]: 27 nM | IC50 (D(2) dopamine receptor): 590 nM | ED50 (Rattus norvegicus [2]): > 0.84 µmol/kg | IC50 [4]: 60 nM

CC(C)N1CCN(CCN2CCC(c3cn(-c4ccccc4F)c4cc(Cl)ccc34)CC2)C1=O
IC50 [1]: 120 nM | IC50 [4]: 3.7 nM

CC(C)N1CCN(CCN2CCC(c3cn(-c4ccccc4)c4cc(Cl)ccc34)CC2)C1=O
IC50 [1]: 39 nM | IC50 (D(2) dopamine receptor): 290 nM | IC50 [4]: 4.5 nM
